Measurements published in ChEMBL document CHEMBL2380272, “Biological evaluation of bisbenzaldehydes against four Mycobacterium species” (Eur J Med Chem, 2013).
In brackets after ≈: the same amount, converted by molar mass.

Each compound was assayed on Mycobacterium tuberculosis variant bovis (assay: Antimycobacterial activity against Mycobacterium bovis AN5 assessed as growth inhibition after 6 days by luciferase reporter gene assay). Conditions: AN5, 144 h.
Assay type: functional
Method in brief: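 Mycobacteria carrying the pSMT1 luciferase reporter plasmid. Compounds came from 10 mM DMSO stocks and were serially diluted in 7H9 + 10% FCS. Thawed bacteria were filtered, recovered 1 h at 37 °C, then added at 50 000 RLU/mL. After 6 days of culture, light was read for 10 s after adding 1% n-decanal. Triplicates were run, and MIC50 was the concentration giving 50% growth inhibition.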
Compound O=Cc1ccc(OCCCCCCCCOc2ccc(C=O)cc2)cc1 has an MIC50 of 0.95 µM (≈ 0.337 µg/mL). With O=Cc1ccc(OCCCCCCCCCCOc2ccc(C=O)cc2)cc1 the MIC50 was 0.81 µM (≈ 0.31 µg/mL). In the case of O=Cc1ccc(OCCCOc2ccc(C=O)cc2)cc1, the MIC50 is reported as 2.65 µM (≈ 0.753 µg/mL). O=Cc1ccc(OCCCCCCOc2ccc(C=O)cc2)cc1 showed an MIC50 of 0.94 µM (≈ 0.307 µg/mL). With O=Cc1ccc(OCOc2ccc(C=O)cc2)cc1 the MIC50 was 2.93 µM (≈ 0.751 µg/mL). With O=Cc1ccc(OCCCCCCCCCOc2ccc(C=O)cc2)cc1 the MIC50 was 1.01 µM (≈ 0.372 µg/mL). Compound O=Cc1ccc(OCCCCOc2ccc(C=O)cc2)cc1 has an MIC50 of 2.51 µM (≈ 0.749 µg/mL). With O=Cc1ccc(OCCCCCOc2ccc(C=O)cc2)cc1 the MIC50 was 1.69 µM (≈ 0.528 µg/mL). Work on O=Cc1ccc(OCCCCCCCCCCCOc2ccc(C=O)cc2)cc1 yielded an MIC50 of 0.71 µM (≈ 0.282 µg/mL). O=Cc1ccc(OCCCCCCCCCCCCOc2ccc(C=O)cc2)cc1 showed an MIC50 of 0.64 µM (≈ 0.263 µg/mL). In the case of O=Cc1ccc(OCCCCCCCOc2ccc(C=O)cc2)cc1, the MIC50 is reported as 0.97 µM (≈ 0.33 µg/mL). O=Cc1ccc(OCCOc2ccc(C=O)cc2)cc1 was tested, and the MIC50 was 2.41 µM (≈ 0.651 µg/mL). NNC(=O)c1ccncc1 [ISONIAZID] gave an MIC50 of less than 0.1 µM.
